Consider three molecules from ChEMBL document CHEMBL1154113, “Synthesis, cannabinoid receptor affinity, molecular modeling studies and in vivo pharmacological evaluation of new substituted 1-aryl-5-(1H-pyrrol-1-yl)-1H-pyrazole-3-carboxamides. 2. Effect of the 3-carboxamide substituent on the affinity and selectivity profile” (Bioorg Med Chem, 2009).

For one assay, the species on record is Homo sapiens. Description: Selectivity index, ratio of Ki for human recombinant CB2 receptor to Ki for human recombinant CB1 receptor.
Assay [1] relates to Rattus norvegicus. The assay is described as follows: Reduction in cumulative food intake in Wistar rat at 1 mg/kg, ip measured 360 mins after lights off. The format is functional. A digest of the protocol: (§1)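 Adult male Wistar rats, about 400 g, housed singly under an inverted 12:12 h cycle, with free access to chow and water. Groups of n = 6–8 were matched on body weight and intake and given 0, 0.1, 1 or 10 mg/kg ip, suspended in saline with a few drops of Tween 80, 30 min before lights off. Food and water were weighed at 60–360 and 1440 min. Newman–Keuls test against vehicle.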

Assay [2] deals with Rattus norvegicus. Description: Reduction in cumulative food intake in Wistar rat at 10 mg/kg, ip measured 360 mins after lights off. The format is functional. The note with it: 6 h, route intraperitoneal. The method in brief: as §1
Assay [3] deals with Rattus norvegicus. The assay is described as follows: Reduction in food intake in Wistar rat at 1 mg/kg, ip after 1440 mins. Details: dose 1 mg/kg. The format is functional, organism-based. A digest of the protocol: as §1
The test system of assay [4] is Rattus norvegicus. Description: Reduction in food intake in Wistar rat at 10 mg/kg, ip after 1440 mins. On the set-up: dose 10 mg/kg. The format is functional, organism-based. The method in brief:
as §1

Assay [5] has as its system Rattus norvegicus. The assay is described as follows: Reduction in cumulative water intake in Wistar rat at 0.1 to 10 mg/kg, ip measured 360 mins after lights off. It counts as functional, organism-based. A digest of the protocol:
as §1

The subject of assay [6] is Rattus norvegicus. Description: Reduction in cumulative water intake in Wistar rat at 0.1 to 10 mg/kg, ip after 1440 mins. It counts as functional, organism-based. A digest of the protocol:
as §1

Another assay concerns the target Cannabinoid receptor 1 (Homo sapiens, UniProt P21554). Description: biochemical. It counts as cell-based, HEK293.
In another assay the target is Cannabinoid receptor 2 (Homo sapiens, UniProt P34972). Description: Displacement of [3H]CP-55940 from human recombinant CB2 receptor expressed in HEK cells. The format is cell-based, HEK293.
Assay [7] relates to Rattus norvegicus. Description: Reduction in cumulative food intake in Wistar rat at 10 mg/kg, ip measured 60 mins after lights off relative to control. It counts as functional. The settings on record: 1 h, route intraperitoneal. The method in brief: as §1

Calls of active or inactive are those of the source. No cut-off for these calls is given here.

Chain of Cannabinoid receptor 1 (P21554 whole entry): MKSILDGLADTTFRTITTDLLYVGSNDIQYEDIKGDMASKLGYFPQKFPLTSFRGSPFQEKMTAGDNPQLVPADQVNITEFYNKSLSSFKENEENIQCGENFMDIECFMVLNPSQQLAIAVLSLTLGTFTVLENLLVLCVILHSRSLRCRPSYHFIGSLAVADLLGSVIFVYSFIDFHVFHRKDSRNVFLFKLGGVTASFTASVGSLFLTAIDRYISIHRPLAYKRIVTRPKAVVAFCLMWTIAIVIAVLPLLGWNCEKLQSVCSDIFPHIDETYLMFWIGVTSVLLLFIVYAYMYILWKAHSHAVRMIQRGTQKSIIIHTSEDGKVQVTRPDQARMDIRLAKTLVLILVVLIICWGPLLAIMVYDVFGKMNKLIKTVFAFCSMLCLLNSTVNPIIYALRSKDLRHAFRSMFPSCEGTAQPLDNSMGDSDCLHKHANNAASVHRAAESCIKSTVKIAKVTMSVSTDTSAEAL
Chain of Cannabinoid receptor 2 (P34972 whole entry): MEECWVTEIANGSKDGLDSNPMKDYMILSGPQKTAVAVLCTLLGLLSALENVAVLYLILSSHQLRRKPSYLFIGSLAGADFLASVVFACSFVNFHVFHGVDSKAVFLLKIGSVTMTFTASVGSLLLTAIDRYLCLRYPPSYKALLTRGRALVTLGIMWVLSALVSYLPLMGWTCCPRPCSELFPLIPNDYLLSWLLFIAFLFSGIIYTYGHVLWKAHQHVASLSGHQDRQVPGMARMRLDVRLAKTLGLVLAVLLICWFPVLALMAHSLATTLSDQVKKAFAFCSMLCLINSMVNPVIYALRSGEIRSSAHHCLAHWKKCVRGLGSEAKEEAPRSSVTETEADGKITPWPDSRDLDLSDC

As to `Cc1c(C(=O)NCc2ccc(Cl)c(Cl)c2)nn(-c2ccc(Cl)cc2Cl)c1-n1c(C)ccc1C`, the Ratio Ki in the assay filed under Homo sapiens came to 141. The inhibition in vivo at 1 mg/kg in the assay with Rattus norvegicus [1] (6 h, route intraperitoneal) is 15%. The molecule also displayed an inhibition in vivo at 10 mg/kg in the assay on Rattus norvegicus [2] of 25%. Also, the outcome with Rattus norvegicus [3] and in the assay on Rattus norvegicus [4] was Active. Also, the outcome in the assay with Rattus norvegicus [5] and with Rattus norvegicus [6] was inactive.

`Cc1c(C(=O)NCCc2ccc(Cl)cc2)nn(-c2ccc(F)cc2F)c1-n1c(C)ccc1C`: the Ki is 0.05 µM on Cannabinoid receptor 1 and over 3.94 µM at Cannabinoid receptor 2. Moreover, the Ratio Ki in the assay filed under Homo sapiens is over 78.8. For the same molecule, the result in the assay on Rattus norvegicus [1] and in the assay with Rattus norvegicus [4] was Active. For the same molecule, the inhibition in vivo at 10 mg/kg in the assay with Rattus norvegicus [2] stood at 25%; with Rattus norvegicus [7] it was 40%. In addition, the outcome in the assay with Rattus norvegicus [5] and with Rattus norvegicus [6] was inactive.

With `Cc1c(C(=O)NCCc2ccc(Cl)cc2Cl)nn(-c2ccc(Cl)cc2Cl)c1-n1c(C)ccc1C`, the values for the inhibitory constant (Ki) at Cannabinoid receptor 1 and at Cannabinoid receptor 2 were 0.156 µM and over 3.94 µM, respectively. Also, the Ratio Ki in the assay filed under Homo sapiens was over 25.2.
